The list is not random: actives were taken first. Their share in the collection is about 3.3%.
SIAE inh – human SIAE inhibition, primary screen. Q9HAT2. SIAE FP-Rh probe binding, fluorescence polarization. inhibition, % at 9.66 µM. hit rate 0.69% among 370,000. AID 1053197;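 active = inhibition above a cutoff: mean of compounds within the control limits plus 3 SD of those, cut at about 17% in these data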
rCAG binder – molecules binding r(CAG) RNA repeats. r(CAG) RNA repeat, TO-PRO-1 dye displacement fluorescence. inhibition, % at 3 µM. hit rate 1.3% among 370,000. AID 651821;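 active = inhibition above the plate cutoff, the mean of all test compounds on that plate plus 3 SD, cut at about 35% in these data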;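 also: higher means more dye released from RNA so lower well fluorescence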
ABHD4 inh – inhibitors of mouse ABHD4; Q8VD66; inhibition, % at 8.92 µM; purified mABHD4, FP-Rh probe fluorescence polarization; hit rate 0.54% among 370,000;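 active = inhibition exceeding the mean over every tested compound plus 3 SD, cut at about 30% in these data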
Target sequence (Q8VD66 whole entry, looked up): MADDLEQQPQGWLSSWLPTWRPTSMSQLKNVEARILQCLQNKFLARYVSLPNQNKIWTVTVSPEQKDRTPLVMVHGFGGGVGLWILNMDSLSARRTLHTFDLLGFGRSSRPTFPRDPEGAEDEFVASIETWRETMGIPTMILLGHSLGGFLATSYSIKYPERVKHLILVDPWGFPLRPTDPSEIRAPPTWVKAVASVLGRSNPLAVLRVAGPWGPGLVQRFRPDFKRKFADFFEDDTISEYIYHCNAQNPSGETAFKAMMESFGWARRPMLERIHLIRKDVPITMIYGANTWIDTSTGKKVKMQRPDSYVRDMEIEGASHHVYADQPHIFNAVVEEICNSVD
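Test system: mABHD4 protein | Buffer or medium: HEPES pH 7.0 buffer, 150 mM NaCl, 0.01% Pluronic F-127 | Probe or stimulus: FP-Rh fluorescent activity-based probe, added after compound pre-incubation | Timing: Pre-incubation 45 min, probe exposure 60 min, at 25 °C | Technique: Fluorescence polarization, excitation 525 nm, emission 598 nm, BODIPY TMR filters | Repeats: Single well per compound (singlicate)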
PRMT1 inh – PRMT1 (human) inhibition, primary screen; AID 652257; inhibition, % at 2.79 µM; hit rate 1.3% among 370,000; Q99873; recombinant PRMT1, activity-based probe fluorescence polarization;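 active = inhibition above about 21% made by adding two undisclosed values, limit read from the data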
TCR-CD3 inh – blocks the human TCR-CD3 interaction. TAMRA-labeled TCR probe fluorescence, biochemical. inhibition, % at 9.4 µM. hit rate 0.37% among 360,000; in the data active = inhibition above about 19%;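 also: recombinant mutant TCR 2C K166C tagged with TAMRA read by polarization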
rCAG bind conf – r(CAG) RNA repeat binding, confirmation; shares compounds with rCAG binder; TO-PRO-1 dye displacement fluorescence; inhibition, % at 3 µM; hit rate 70% among 4,300;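 active = inhibition above a per-plate cutoff, the mean inhibition of sample wells plus 3 SD, cut at about 35% in these data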;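 also: loss of TO-PRO-1 fluorescence as compound displaces dye from 1x1 AA loop RNA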
DNA CAG counter – DNA CAG dye complex inhibition counter-screen | hit rate 94% among 4,300 | d(CAG) DNA oligo TO-PRO-1 dye displacement, fluorescence | shares compounds with rCAG binder | inhibition, % at 3 µM;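 active = inhibition above its plate's cutoff, the mean test-well inhibition plus 3 SD, cut at about 4.8% in these data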;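 also: hits displace the dye from DNA and so lower well fluorescence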
PRMT1 confirm – PRMT1 (human) inhibition, FP confirmation; shares compounds with PRMT1 inh; recombinant His-PRMT1, activity-based probe fluorescence polarization; inhibition, % at 2.79 µM; hit rate 42% among 3,300; AID 687036;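 active = mean inhibition across replicates above the hit cutoff derived for the earlier primary screen, cut at about 22% in these data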
Each line names hits and unclear results; the compound was inactive in the other large screens (follow-up assays come after a bar, where shown).

COC(=O)N1CCC[C@H]1c1cccc2[nH]cc(C)c12	none (no result: TCR-CD3 inh)
CC(=O)c1c(O)cc2c3c1OC(C)(C)C1CCC(C)(CC31)O2 (stereo unspecified)	none
COC(=O)N/N=C1\CCCc2c(C)cc(C)cc21	none
COc1cccc(=O)c2c(C)n(CC(=O)c3ccccc3)c(C)c12	rCAG binder 37, PRMT1 inh 36 | rCAG bind conf inactive | DNA CAG counter 17 | PRMT1 confirm inactive
CCCN(CCC)Cc1c(C(=O)N/N=C/c2ccoc2)nnn1-c1nonc1N	none
Cc1ccccc1CN1CCCCC(NC(=O)c2ccc(N(C)C)cc2)C1=O (stereo unspecified)	none (no result: TCR-CD3 inh)
COc1ccc(S(=O)(=O)N2CCC(c3nc4ccccc4o3)CC2)c(OC)c1	none (no result: TCR-CD3 inh)
CCOC(=O)c1ccc(NC(=O)c2c(NC(=O)CCC(=O)O)sc3c2CCCCC3)cc1	rCAG binder 43, PRMT1 inh 44 | rCAG bind conf inactive | DNA CAG counter 10 | PRMT1 confirm inactive
Oc1ccc2ccccc2c1C=Nn1c(-c2n[nH]c3c2CCC3)n[nH]c1=S	rCAG binder 72, PRMT1 inh 32 (no result: TCR-CD3 inh) | rCAG bind conf 60 | DNA CAG counter 22 | PRMT1 confirm inactive
CCCCNc1c(-c2ccc(OC)c(SC3CCCCC3)c2)nc2ccc(Cl)cn12	none
COc1cc(Cl)c(C)cc1NC(=O)CSc1sc2c(O)cc(=O)[nH]c2c1C#N	rCAG binder 49, PRMT1 inh 36 | rCAG bind conf 55 | DNA CAG counter 30 | PRMT1 confirm inactive
CCOC(=O)c1sc2nc(-c3ccco3)c3c(c2c1N)CC(C)(C)OC3	rCAG binder 51, PRMT1 inh 41 | rCAG bind conf 35 | DNA CAG counter 14 | PRMT1 confirm 43
COc1ccc(OC)c(NC(=O)CSc2sc3c(O)cc(=O)[nH]c3c2C#N)c1	rCAG binder 48, PRMT1 inh 26 | rCAG bind conf inactive | DNA CAG counter 10 | PRMT1 confirm inactive
CCOC(=O)c1c(CC(C)C)csc1NC(=O)COC(=O)c1cnc(C)cn1	none
O=C1c2ccccc2C(=O)N1c1cccc(-c2nc3ccccc3o2)c1	none
COc1ccc(S(=O)(=O)NCc2cccnc2)cc1NC(=O)c1ccccc1C	rCAG binder 66, PRMT1 inh 48 | rCAG bind conf 59 | DNA CAG counter 34 | PRMT1 confirm inactive
COC(=NC(C)C)NC(C)C	none
O=[N+]([O-])c1cccc(OCCCN2CCC(C(O)(c3ccccc3)c3ccccc3)CC2)c1	none (no result: TCR-CD3 inh)
Cc1nn(CCc2nc(-c3ccco3)cs2)c2[nH]c(=O)cc(C(F)(F)F)c12	rCAG binder 58, PRMT1 inh 34 | rCAG bind conf inactive | DNA CAG counter inactive | PRMT1 confirm inactive
CC(C)c1ccc(/C=N/n2c(COc3ccccc3)n[nH]c2=S)cc1	rCAG binder 36, PRMT1 inh 31 | rCAG bind conf 48 | DNA CAG counter 11 | PRMT1 confirm inactive
O=C(O)c1ccc(-n2cccc2/C=C2/NC(=O)N(c3cccc(Cl)c3)C2=O)cc1	rCAG binder 39, PRMT1 inh 29 | rCAG bind conf inactive | DNA CAG counter 8.8 | PRMT1 confirm inactive
Cc1ccc(S(=O)(=O)NNC(=S)Nc2ccc(Cl)cc2)cc1	none
CCCCc1c(O)nc(SCC(=O)c2ccccc2)n(-c2ccccc2C)c1=O	none
N#C/C(=C\c1ccccc1)C(=O)NNS(=O)(=O)c1cccc([N+](=O)[O-])c1	rCAG binder 36, PRMT1 inh 43 | rCAG bind conf inactive | DNA CAG counter inactive | PRMT1 confirm inactive
Nc1c(C(=O)Nc2ccccc2F)sc2nc(-c3ccco3)ccc12	rCAG binder 55, PRMT1 inh 47 | rCAG bind conf 73 | DNA CAG counter 35 | PRMT1 confirm 42
COc1ccc(Cn2ccc3ccc(-c4ccc5ccn(C(=O)c6cccc(OC)c6)c5c4)cc32)cc1	none (no result: TCR-CD3 inh)

Compound activity: PubChem, The Scripps Research Institute Molecular Screening Center
